High-throughput results as filed in PubChem.
PG9 binder – PG9 antibody binding by small molecule; TR-FRET gp120-PG9 antibody binding; inhibition, % at 6.7 µM; 360,000 tested, 0.43% active; AID 624416; in the data active means inhibition above about 8.5%
NR2E3 ag-1 – NR2E3 (human) agonism; 320,000 tested, 0.12% active; Q9Y5X4; inhibition of corepressor binding, % at 4.78 µM; GST-NR2E3/biotin-RetCOR TR-FRET, 1536-well;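 active means percent inhibition above the cutoff of mean plus 3 SD of all tested compounds, set per screening campaign, cut at about 20% in these data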;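 further: 0% = DMSO wells and 100% = biotin wells as full block of FRET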
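System: GST-tagged NR2E3 plus biotinylated RetCOR corepressor; Buffer or medium: pH 7.5 Tris-based buffer; Probe or stimulus: RetCOR corepressor, biotinylated, 7 nM; Doses: compound at 4.8 µM, single dose; Schedule: 5 h incubation at 4 °C; Technique: time-resolved FRET; Evaluation: percent inhibition of TR-FRET ratio; Replication: one well per compound, singlicate testing.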
NR2E3 ag-2 – human photoreceptor-specific nuclear receptor agonism; Q9Y5X4; CHO-S Gal4-NCOR/VP16-NR2E3 two-hybrid, luciferase; inhibition of corepressor binding, % at 3.98 µM; 360,000 tested, 0.35% active;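 active means inhibition above the mean of all tested compounds plus 3 SD, cut at about 70% in these data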;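 further: 0% = DMSO with NR2E3 transfected cells and 100% = cells lacking NR2E3 construct; higher means lower luciferase signal from less NR2E3 corepressor binding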
Rev-erbA mod – modulators of human Rev-erb alpha DNA binding; AID 1259318; P20393; activity, % at 10 µM; Rev-erbα–FITC-DNA binding, fluorescence polarization, 90 min; 370,000 tested, 0.79% active;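 active means activity above about 14%, limit read from the data; passing the limit was not always enough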;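 further: 0% = DMSO wells with 35 nM protein and 100% = DMSO wells with 750 nM protein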
Target sequence (P20393 whole entry, looked up): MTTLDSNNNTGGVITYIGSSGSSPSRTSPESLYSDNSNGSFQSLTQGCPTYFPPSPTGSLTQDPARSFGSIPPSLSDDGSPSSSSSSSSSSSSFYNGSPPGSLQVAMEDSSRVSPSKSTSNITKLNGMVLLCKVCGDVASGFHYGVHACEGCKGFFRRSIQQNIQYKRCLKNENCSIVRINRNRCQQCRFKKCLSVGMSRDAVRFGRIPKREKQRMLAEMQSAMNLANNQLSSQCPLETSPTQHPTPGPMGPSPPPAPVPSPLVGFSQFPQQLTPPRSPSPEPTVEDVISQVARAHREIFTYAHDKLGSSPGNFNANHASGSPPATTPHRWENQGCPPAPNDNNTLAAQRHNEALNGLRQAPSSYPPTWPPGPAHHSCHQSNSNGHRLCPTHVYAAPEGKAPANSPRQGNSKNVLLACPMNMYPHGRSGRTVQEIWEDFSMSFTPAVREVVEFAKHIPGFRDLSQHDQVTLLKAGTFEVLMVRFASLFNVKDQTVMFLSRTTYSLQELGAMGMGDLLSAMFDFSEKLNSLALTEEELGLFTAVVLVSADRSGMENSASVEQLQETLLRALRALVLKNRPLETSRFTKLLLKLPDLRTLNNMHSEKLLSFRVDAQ
NR2E3 ag conf – NR2E3 agonism confirmed in two-hybrid assay. shares compounds with NR2E3 ag-2. CHO-S mammalian two-hybrid NR2E3-NCOR, luciferase luminescence. inhibition, % at 3.98 µM. 2,300 tested, 51% active. AID 624378;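 active means average inhibition above a cutoff equal to the mean inhibition of all tested compounds plus one SD, cut at about 70% in these data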;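 further: 0% = DMSO in NR2E3 cells and 100% = DMSO in cells lacking NR2E3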
GAL4-VP16 luc – GAL4-VP16 reporter inhibition in NR2E3 agonist counterscreen | shares compounds with NR2E3 ag-2 | CHO-S GAL4-VP16 luciferase reporter, luminescence | inhibition, % at 3.98 µM | 2,300 tested, 29% active;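 active means mean inhibition above a cutoff equal to the average over all tested compounds plus one standard deviation, cut at about 70% in these data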;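 further: luciferase from a UAS reporter driven by GAL4-VP16 transactivation; 0% = DMSO with VP16-transfected cells and 100% = DMSO with cells lacking VP16; higher means less reporter light so more repression of VP16 activity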
PG9 bind confirm – confirmation of small molecules binding HIV-1 gp120 antibody PG9. shares compounds with PG9 binder. 1,500 tested, 90% active. AID 651571. TR-FRET PG9 antibody binding, biochemical. inhibition, % at 6.7 µM; in the data active means inhibition above about 9%
PGV04 Ab binding – counter-screen for PG9 binders: binding control antibody PGV04. shares compounds with PG9 binder. TR-FRET PGV04 antibody-gp120 binding, biochemical. inhibition, % at 6.7 µM. 1,500 tested, 95% active. AID 651604; in the data active means inhibition above about 9.5%
Rev-erbA confirm – Rev-erb alpha (human) modulation, hit confirmation | 3,000 tested, 61% active | shares compounds with Rev-erbA mod | activation, % at 25 µM | Rev-erb alpha FITC-DNA binding, fluorescence polarization, 90 min;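 active means activation at or above a set limit, or at least 3 SD above the negative control mean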;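 further: 0% = 35 nM protein with DMSO and 100% = 750 nM protein high control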
RORg DNA counter – counter-screen for Rev-erb alpha modulators: RORgamma DNA binding; shares compounds with Rev-erbA mod; purified RORgamma protein-FITC-DNA binding, fluorescence polarization; IC50, µM; 910 tested, 8% active;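 active means Compounds whose fitted half-maximal concentration for disrupting protein-DNA binding is below 10 micromolar; the record names Rev-erb in its text, so the target is in doubt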
* hit, by the source's call; i = inactive; . = no result given. The list is not random: actives were taken first. Their share in the collection is about 1.4%.

SMILES	PG9 binder	NR2E3 ag-1	NR2E3 ag-2	Rev-erbA mod	NR2E3 ag conf	GAL4-VP16 luc	others
C#CCN1CC(=O)N(COC(=O)C2C(C=C(C)C)C2(C)C)C1=O (stereo not given)	.	.	.	12	.	.
CCC(C)NC(=O)CCC(=O)OC1O[C@H]2OC3(C)CC[C@H]4[C@H](C)CCC(C1C)C24OO3 (stereo not given in full)	-1	.	103*	3	97*	75*
COc1ccc(CC(=O)N2CCN(C)CC2)cc1	0	0	-5	-5	.	.
CC[C@@H](O)C[C@H]1CCC[C@@]2(C[C@@H]3OC(=O)/C=C/[C@@](C)(O)[C@@H](O)[C@H](C)[C@@H](O)[C@H](OC4CCC(N(C)C)C(C)O4)[C@@H](O)[C@](C)(O)CCCCC/C=C/[C@@H]4CC(C)(C)O[C@@]4(O)C[C@H](O2)[C@H]3C)O1 (stereo not given in full)	-3	.	89*	-6	97*	87*
CCCCCn1c(=O)c(C(=O)Nc2ccccc2Cl)c(O)c2ccccc21	-1	0	-20	76*	.	.	Rev-erbA confirm=33*;RORg DNA counter=i
CCOc1cccc(CNCCc2c(C)[nH]c3ccc(OC(F)(F)F)cc23)c1O	-1	2	98*	5	90*	71
COc1cc2c(cc1OC)C1C(=O)c3ccc4c(c3OC1CO2)CC(C(C)C)O4 (stereo not given)	1	.	102*	8	96*	94*
C[C@]12CCC(=O)C=C1C=CC1C2CC[C@@]2(C)C1CC[C@@]2(O)CCC(=O)O (stereo not given in full)	.	.	.	0	.	.
CC[C@@]1(O)C(=O)OCc2c1cc1n(c2=O)Cc2cc3ccccc3nc2-1	.	-1	.	.	.	.
C=C[C@H]1CN2CC[C@H]1C[C@@H]2[C@@H](OC(=O)OCC)c1ccnc2ccc(OC)cc12	.	.	.	-5	.	.
CC1=CC2OC3CC4OC(=O)C=CC=CC(=O)OCCC(C)C(O)C(=O)OCC2(CC1O)C4(C)C31CO1 (stereo not given)	.	.	99*	.	100*	99*
C[C@@H]1CC[C@H]2[C@@H](C)C(=O)O[C@@H]3OC4(C)CC[C@@H]1[C@]32OO4	.	.	.	-6	.	.
CCOC(=O)[C@]12Cc3cc(OC)ccc3[C@H]1N(C1CCCCC1)C(=O)c1cc(OC)ccc12	0	.	-13	4	.	.
C[C@@H]1C[C@@H]([C@H](O)CC2CC(=O)NC(=O)C2)C(=O)[C@@H](C)C1	2	3	102*	1	100*	95*
COc1cc2c(cc1OC)[C@@H]1C(=O)c3ccc4c(c3O[C@@H]1CO2)C[C@H](C(C)C)O4	-1	0	96*	-1	100*	93*
Cn1c(O)c(/C=C2\C=Nc3ccccc32)c(=O)n(C)c1=O	18*	4	-18	4	.	.	PG9 bind confirm=13*;PGV04 Ab binding=28*
C[C@@H]1C[C@H]2OC(=O)C3(CO3)[C@H]2[C@H](O)[C@]2(C)C(=O)C3OC3[C@@H]12 (stereo not given in full)	.	4	.	.	.	.
CCOC(=O)[C@]12Cc3cc(C)ccc3[C@H]1N(C1CCCCC1)C(=O)c1cc(OC)ccc12	0	.	95*	-2	99*	43
CCC(C)C(NC(=O)CCCNC(=O)CCC(=O)OC1O[C@H]2OC3(C)CC[C@H]4[C@H](C)CCC(C1C)C24OO3)C(=O)O (stereo not given in full)	-1	2	95*	-1	94*	71*
Oc1c(Cl)c(Cl)c(Cl)c(Cl)c1Cl	0	-3	98*	7	99*	92*
